# Measurements gathered from unrelated publications.
# Each line is one published result; the experiments were not run side by side. pKd: −log10 of the molar value.
# UCK1: UCK1 (Homo sapiens, UniProt Q9HA47)
# PIK3C2B: Phosphatidylinositol 4-phosphate 3-kinase C2 domain-containing subunit beta (PIK3C2B, Homo sapiens, UniProt O00750)
# Nectin-4: Nectin-4 (Homo sapiens, UniProt Q96NY8)
# STK16: Serine/threonine-protein kinase 16 (STK16, Homo sapiens, UniProt O75716)
Compound,target,read-out,method,notes,pKd
CCCCc1nc2cc(/C=C/C(=O)NO)ccc2n1CCN(CC)CC,"Histone deacetylase 2 (HDAC2, Homo sapiens, UniProt Q92769)",cell-free assay,,,5.89
Nc1ncnc2c1ncn2[C@@H]1O[C@H](COP(=O)(O)O)[C@@H](O)[C@H]1O,"Adenylosuccinate lyase (ADSL, Homo sapiens, UniProt P30566, R303C)",binding,ITC,,3.89
CC(=O)N[C@H](C(=O)N[C@H](C(=O)N[C@@H](Cc1ccccc1)C(=O)N[C@H](C(=O)N[C@@H](CO)C(=O)N[C@@H](Cc1c[nH]c2ccccc12)C(=O)N[C@@H](CCC(=O)O)C(=O)N[C@@H](CCC(=O)O)C(=O)N[C@@H](Cc1ccc(O)cc1)C(=O)N[C@@H](CC(C)C)C(=O)N[C@@H](CC(=O)O)C(=O)N[C@@H](Cc1c[nH]c2ccccc12)C(=O)N[C@H](C(N)=O)C(C)C)[C@@H](C)O)C(C)C)[C@@H](C)O,"Proprotein convertase subtilisin/kexin type 9 (PCSK9, Homo sapiens, UniProt Q8NBP7)",binding,SPR,,6.18
[N-]=[N+]=N[C@@H]1[C@H](O)[C@@H](CO)O[C@H]1n1ccc(N)nc1=O,UCK1,binding,fluorescence,,7.18
C=CC(=O)N1CCC(C(=O)N(C)CC(=O)N2CCN(c3nc(-c4cnc(N)nc4C(F)F)nc(N4CCOCC4)n3)CC2)CC1,PIK3C2B,binding,competition with immobilised ligand,,6.81
NC(=O)C1=CN([C@@H]2O[C@H](COP(=O)(O)OP(=O)(O)OC[C@H]3O[C@@H](n4cnc5c(N)ncnc54)[C@H](OP(=O)(O)O)[C@@H]3O)[C@@H](O)[C@H]2O)C=CC1,"ZMO1885 (Zymomonas mobilis, UniProt Q5NLA1, D294W/Y343W)",binding,,,4.28
Cc1cnc(-c2ccc(-c3ccc(NC(=O)Nc4c(F)cc(F)cc4F)cc3F)c3c2C(=O)NC3)[nH]1,"Cytoplasmic tyrosine-protein kinase BMX (BMX, Homo sapiens, UniProt P51813)",binding,competition with immobilised ligand,,7.85
CCCC[C@@H]1NC(=O)[C@H](Cc2ccc(O)cc2)NC(=O)[C@@H]2CCCN2C(=O)[C@H](CC(=O)O)NC(=O)[C@H](C)NC(=O)[C@H](Cc2ccccc2)NC(=O)[C@@H]2CSCCC(=O)N3CN(CN(C3)C(=O)CCSC[C@@H](C(=O)N[C@@H](CNC(=O)CCc3cn(CCOCCOCCOCCOCCOCCOCCOCCOCCOCCOCCOCCOCCC(=O)NCCC(=O)N(C)CC(=O)N(C)CC(=O)N(C)CC(=O)N(C)CC(=O)N(C)CC(=O)N(C)CC(=O)N(C)CC(=O)N(C)CC(=O)N(C)CC(=O)N(C)CC(=O)NCCCC[C@@H]4NC(=O)[C@H](Cc5cccc6ccccc56)NC(=O)[C@@H]5CCCN5C(=O)[C@@H](NC(C)=O)CSCCC(=O)N5CN6CN(C5)C(=O)CCSC[C@H](NC4=O)C(=O)N[C@@H](CCSC)C(=O)N[C@@H](CCCCNC(=N)N)C(=O)N[C@@H](CC(=O)O)C(=O)N[C@@H](Cc4c[nH]c5ccccc45)C(=O)N[C@@H](CO)C(=O)N[C@@H]([C@@H](C)O)C(=O)N4CCC[C@H]4C(=O)N4C[C@H](O)C[C@H]4C(=O)N[C@@H](Cc4c[nH]c5ccccc45)C(=O)N[C@H](C(N)=O)CSCCC6=O)nn3)C(N)=O)NC1=O)C(=O)CCSC[C@H](NC(C)=O)C(=O)N[C@@H](CC(C)(C)C)C(=O)N1CCC[C@H]1C(=O)N[C@@H](CCC(=O)O)C(=O)N[C@H](C)C(=O)N1CCC[C@H]1C(=O)N[C@@H](Cc1ccc(O)cc1)C(=O)N2,Nectin-4,binding,SPR,,8.70
NC(=O)c1ncn([C@@H]2O[C@H](COP(=O)(O)O)[C@@H](O)[C@H]2O)c1N,"Adenylosuccinate lyase (ADSL, Homo sapiens, UniProt P30566)",binding,ITC,,4.47
CC(=O)N[C@H](C(=O)N1C[C@H](O)C[C@H]1C(=O)NCc1ccc(-c2scnc2C)cc1)C(C)(C)SCCCCCCNC(=O)C[C@@H]1N=C(c2ccc(Cl)cc2)c2c(sc(C)c2C)-n2c(C)nnc21,"Bromodomain-containing protein 3, BD1 (BRD3, Homo sapiens, UniProt Q15059)",binding,ITC,,7.46
CCCN1CCN(c2ccc(-c3cncc(Cl)c3N3CCC4(CCNC4=O)CC3)cc2)CC1,STK16,cell-free assay,,lysate,4.71
CCCC[C@@H]1NC(=O)[C@H](Cc2ccc(O)cc2)NC(=O)[C@@H]2CCCN2C(=O)[C@H](CC(=O)O)NC(=O)[C@H](C)NC(=O)[C@H](Cc2ccccc2)NC(=O)[C@@H]2CSCCC(=O)N3CN(CN(C3)C(=O)CCSC[C@@H](C(=O)N[C@@H](C)C(N)=O)NC1=O)C(=O)CCSC[C@H](NC(C)=O)C(=O)N[C@@H](CC(C)(C)C)C(=O)N1CCC[C@H]1C(=O)N[C@@H](CCC(=O)O)C(=O)N[C@H](CCCCNC(=O)CCc1cn(CC(=O)N[C@H]3CSCCC(=O)N4CN5CN(C4)C(=O)CCSC[C@H](NC(=O)[C@@H](CC(=O)O)NC(=O)[C@H](Cc4cccc6ccccc46)NC(=O)[C@@H]4CCCN4C3=O)C(=O)N[C@@H](CCSC)C(=O)N[C@@H](CCCCNC(=N)N)C(=O)N[C@@H](CC(=O)O)C(=O)N[C@@H](Cc3c[nH]c4ccccc34)C(=O)N[C@@H](CO)C(=O)N[C@@H]([C@@H](C)O)C(=O)N3CCC[C@H]3C(=O)N3C[C@H](O)C[C@H]3C(=O)N[C@@H](Cc3c[nH]c4ccccc34)C(=O)N[C@H](C(N)=O)CSCCC5=O)nn1)C(=O)N1CCC[C@H]1C(=O)N[C@@H](Cc1ccc(O)cc1)C(=O)N2,Nectin-4,binding,SPR,,9.00
CC#CC(=O)N1CC[C@@H](n2cc(-c3ccc(Oc4c(F)cccc4F)cc3)c3c(N)n[nH]c(=O)c32)C1,"Tyrosine-protein kinase TXK (TXK, Homo sapiens, UniProt P42681)",binding,competition with immobilised ligand,,6.87
Cc1cc(Nc2cc3ncccc3c(N[C@@H]3C[C@H]4CC[C@@H](C3)N4CCC#N)n2)n[nH]1,STK16,binding,competition with immobilised ligand,,6.96
CCC(=O)N1CCC(C(=O)N(C)CC(=O)N2CCN(c3nc(-c4cnc(N)nc4C(F)F)nc(N4CCOCC4)n3)CC2)CC1,PIK3C2B,binding,competition with immobilised ligand,,6.44
CCCC[C@@H]1NC(=O)[C@H](Cc2ccc(O)cc2)NC(=O)[C@@H]2CCCN2C(=O)[C@H](CC(=O)O)NC(=O)[C@H](C)NC(=O)[C@H](Cc2ccccc2)NC(=O)[C@@H]2CSCCC(=O)N3CN(CN(C3)C(=O)CCSC[C@@H](C(=O)N[C@@H](C)C(N)=O)NC1=O)C(=O)CCSC[C@H](NC(C)=O)C(=O)N[C@@H](CC(C)(C)C)C(=O)N1CCC[C@H]1C(=O)N[C@@H](CCC(=O)O)C(=O)N[C@H](CCCCNC(=O)CCc1cn(CCOCCOCCOCCOCCOCCC(=O)N[C@H]3CSCCC(=O)N4CN5CN(C4)C(=O)CCSC[C@H](NC(=O)[C@@H](CC(=O)O)NC(=O)[C@H](Cc4cccc6ccccc46)NC(=O)[C@@H]4CCCN4C3=O)C(=O)N[C@@H](CCSC)C(=O)N[C@@H](CCCCNC(=N)N)C(=O)N[C@@H](CC(=O)O)C(=O)N[C@@H](Cc3c[nH]c4ccccc34)C(=O)N[C@@H](CO)C(=O)N[C@@H]([C@@H](C)O)C(=O)N3CCC[C@H]3C(=O)N3C[C@H](O)C[C@H]3C(=O)N[C@@H](Cc3c[nH]c4ccccc34)C(=O)N[C@H](C(N)=O)CSCCC5=O)nn1)C(=O)N1CCC[C@H]1C(=O)N[C@@H](Cc1ccc(O)cc1)C(=O)N2,Nectin-4,binding,SPR,,8.74
Nc1ccn([C@@H]2O[C@H](CO)[C@@H](O)[C@H]2O)c(=O)n1,UCK1,binding,fluorescence,,7.80
